In ChEMBL document CHEMBL4513216, “Probing the Open Global Health Chemical Diversity Library for Multistage-Active Starting Points for Next-Generation Antimalarials” (ACS Infect Dis, 2020):

Assay: Toxicity liver stage against HepG2, at 10uM
Type: cell-based
Parameters: test concentration 10 uM, cell line HepG2-A16-CD81EGFP
Details: human, HepG2-A16-CD81EGFP cells; read-out: INHIBITION
Method in brief: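 Uninfected HepG2-A16-CD81EGFP cells, 3 × 10^3 per well, 1536-well, plated on prespotted compound at 10 μM final, parasite-free screening media added to match infected plates; puromycin 10 μM positive, DMSO 0.5% negative; run in parallel with 48 h PbLuc assay at 37 °C, 5% CO2; viability by CellTiter-Glo luminescence, normalized to controls.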

SMILES: CCn1nc(C)cc1C(=O)N1C[C@@H]2C[C@@H](c3nnc(C)[nH]3)O[C@@H]2C1
- cytotoxicity at 10 µM: -1.87%

SMILES: Cn1nccc1C(=O)N1C[C@@H]2CN(S(C)(=O)=O)CCO[C@@H]2C1
- cytotoxicity at 10 µM: 9.61%

SMILES: O=C(c1ncccn1)N1CCC[C@]2(C[C@H](OCC3CC3)CO2)C1
- cytotoxicity at 10 µM: -86%

SMILES: C1CC(CN2CCOCC3(CCN(C4CCOCC4)C3)C2)CCO1 (stereo not given)
- cytotoxicity at 10 µM: -3.37%

SMILES: O=C1CCc2cc(S(=O)(=O)NCc3cc4n(n3)CCNC4)ccc2N1
- cytotoxicity at 10 µM: 3.28%

SMILES: CCc1c(C(=O)N2CCC3(CCCN(CCO)C3=O)C2)csc1C (stereo not given)
- cytotoxicity at 10 µM: -128%

SMILES: Cc1n[nH]c(C)c1CN(C)C(C(=O)O)c1c(F)cccc1OC(C)C (stereo not given)
- cytotoxicity at 10 µM: -56.1%

SMILES: CN1CCC(c2n[nH]c(=O)n2CC2CCCCC2)CC1
- cytotoxicity at 10 µM: -45.2%

SMILES: Cc1c(Cl)cccc1NC(=O)N1CCC2(CC1)NC(=O)CC2C(=O)O (stereo not given)
- cytotoxicity at 10 µM: -1%

SMILES: Cc1ncsc1CCN(C)C(=O)CN1CCOc2ccccc2C1
- cytotoxicity at 10 µM: 5.72%

SMILES: CC1=CC[C@@H]2CN(C(=O)c3ccc(-c4nc[nH]n4)cc3)C[C@@H]2C1
- cytotoxicity at 10 µM: 0.417%

SMILES: Cc1cc(NC2CCN(Cc3ccccn3)CC2)n2nc(C)c(C)c2n1
- cytotoxicity at 10 µM: 0.951%

SMILES: Cc1nc(NC2(CN3CCCCC3)CCCCC2)c2cnn(C)c2n1
- cytotoxicity at 10 µM: 3.94%

SMILES: CCc1nn(C)c(Cl)c1CN1CCN(c2ccc(C(N)=O)cn2)CC1
- cytotoxicity at 10 µM: 9.83%

SMILES: CCCn1cc(C(=O)NC(CC(=O)O)c2ccccc2F)c(C)n1 (stereo not given)
- cytotoxicity at 10 µM: -43.9%

SMILES: CN(Cc1ccccc1)C1(C(=O)NCC(N)=O)Cc2ccccc2C1
- cytotoxicity at 10 µM: 2.45%

SMILES: COc1cccn(CC(=O)N2CCCC3(CCOCC3)C2)c1=O
- cytotoxicity at 10 µM: 8.78%

SMILES: Cc1cn(CCn2ccnc2-c2sccc2C)nn1
- cytotoxicity at 10 µM: 15.9%

SMILES: CSc1ncc(C(=O)N2CCC(O)(CN3CCOCC3)C(C)(C)C2)cn1 (stereo not given)
- cytotoxicity at 10 µM: -2.16%

SMILES: CCCc1nnc(N2CCN(Cc3ccccc3OC)CC2)o1
- cytotoxicity at 10 µM: -12%

SMILES: CSCC1CCN(C(=O)Cn2ncc(N3CCCCC3)cc2=O)CC1
- cytotoxicity at 10 µM: -3.95%

SMILES: NCCC1CN(Cc2cnc3c(-c4ccccc4)cnn3c2)CCO1 (stereo not given)
- cytotoxicity at 10 µM: -3.92%

SMILES: Cc1noc(C)c1C1CCCN1C(=O)CN1C(=O)OC(C)(C)C1=O (stereo not given)
- cytotoxicity at 10 µM: -2.57%

SMILES: CCNc1ccnc(N2CCCC(CCOC)(C(=O)O)C2)n1 (stereo not given)
- cytotoxicity at 10 µM: 2.84%

SMILES: COCCN(C)C[C@H]1CC[C@@H](Cc2ccc3c(cnn3C)c2)O1
- cytotoxicity at 10 µM: 0.255%

SMILES: CCCc1nnc(N2CCC(N3CCCC(O)C3)CC2)o1 (stereo not given)
- cytotoxicity at 10 µM: 13.6%

SMILES: CO[C@@]1(C)C[C@@H](O)C12CCN(C(=O)c1ccccc1C(C)=O)CC2
- cytotoxicity at 10 µM: 3.51%

SMILES: COc1cc(CNc2ccc(C)c(Cl)c2)ccc1OCC(N)=O
- cytotoxicity at 10 µM: 7.1%

SMILES: COc1cccc(C(=O)N2CCN(C(=O)CCCn3ccnc3)CC2)c1
- cytotoxicity at 10 µM: 3.82%

SMILES: COc1cccc(OCC2CCCN(c3cc(C(N)=O)ccn3)C2)c1 (stereo not given)
- cytotoxicity at 10 µM: 2.13%

SMILES: COC(=O)CCC(=O)N1CCc2[nH]nc(-c3ccc4c(c3)OCO4)c2C1
- cytotoxicity at 10 µM: -8.28%

SMILES: Clc1ccc(CN2CCCCC2Cn2cncn2)c2ncccc12 (stereo not given)
- cytotoxicity at 10 µM: -4.66%

SMILES: Cc1nnc(CN(C)C2CCN(Cc3nnc(C4CCC4)o3)C2)n1C (stereo not given)
- cytotoxicity at 10 µM: -8.15%

SMILES: O=C(CCc1ccsc1)N1CCCC(n2cncn2)C1 (stereo not given)
- cytotoxicity at 10 µM: -9.47%

SMILES: COCc1ccccc1C(=O)N1CCCC(c2cc(C)[nH]n2)C1 (stereo not given)
- cytotoxicity at 10 µM: -23.2%

SMILES: Cc1nc(C)n(C2CCCN(C(=O)c3csc(CC(C)C)n3)C2)n1 (stereo not given)
- cytotoxicity at 10 µM: -17.3%

SMILES: CCCc1noc(CN2CCCC2c2noc(C3CC3)n2)n1 (stereo not given)
- cytotoxicity at 10 µM: -13%

SMILES: CCN(Cc1ccc2c(c1)OCO2)Cc1nc(C)no1
- cytotoxicity at 10 µM: -6.49%

SMILES: CCN(Cc1cccc2c1OCO2)C(=O)C(C)c1cccnc1 (stereo not given)
- cytotoxicity at 10 µM: -4.84%

SMILES: O=C(O)c1cc2c(nc1-c1ccsc1)CCN(C(=O)C1CC1)CC2
- cytotoxicity at 10 µM: 14.4%

SMILES: COc1ccc(CN2CCn3cc(CNC(=O)CC4CC4)nc3C2)cc1
- cytotoxicity at 10 µM: -82.6%

SMILES: C1CC(CN2CCO[C@H]3[C@H](OCC4CC4)CC[C@@H]32)CCO1
- cytotoxicity at 10 µM: -13.3%

SMILES: COc1ccc(CN2C[C@@H]3COC[C@H](N4CCN(C)CC4)[C@@H]3C2)cc1
- cytotoxicity at 10 µM: -85.6%

SMILES: COc1cccc(CN2CCC3(CC2)CCN(c2ncc(F)cn2)C3)c1
- cytotoxicity at 10 µM: 1.42%

SMILES: O=C(NC1CCCCC1)N1CCc2onc(COc3cccnc3)c2C1
- cytotoxicity at 10 µM: -69.9%

SMILES: O=S1(=O)NCC2(CCNCC2)COc2ccccc21
- cytotoxicity at 10 µM: -2.75%

SMILES: Cc1cnc(N2C[C@@H]3[C@@H](C2)OCC(=O)N3CC(C)C)nc1
- cytotoxicity at 10 µM: -0.173%

SMILES: CCC(=O)N1CCC2(CCC(N3CCCC3)c3ccccc32)CC1 (stereo not given)
- cytotoxicity at 10 µM: -6.23%

SMILES: O=C(c1ccc2ccc(N3CCN(CC4CC4)CC3)n2c1)N1CCCO1
- cytotoxicity at 10 µM: 9.81%

SMILES: CCc1cnc(N2C[C@H](OCc3csc(C)n3)[C@H]3COC[C@H]32)nc1
- cytotoxicity at 10 µM: -2.51%

SMILES: Cc1ccc(CN2C[C@@H]3CN(c4ncccn4)C[C@@H]3C2)cc1
- cytotoxicity at 10 µM: -2.02%

SMILES: CCN1CCn2c(C)cnc2C12CCN(C(=O)NCC(C)C)CC2
- cytotoxicity at 10 µM: -1.07%

SMILES: O=C(c1cccnc1)N1CCC2(CC1)CNc1c(F)cccc12
- cytotoxicity at 10 µM: -1.02%

SMILES: COc1ccc(-c2cc(C3=NC(=CN4CCN(C)CC4)NO3)[nH]n2)cc1
- cytotoxicity at 10 µM: -17.8%

SMILES: CCc1nc(C)c(C(=O)N2C[C@@H]3CC[C@H]2CN(S(=O)(=O)N(C)C)C3)s1
- cytotoxicity at 10 µM: 25%
